# ChEMBL document CHEMBL1156166, “Structural development studies of anti-hepatitis C virus agents with a phenanthridinone skeleton” (Bioorg Med Chem, 2010)
# The source made the active and inactive calls. No cut-off for these calls is given here.
# Assays:
# [1] = Cytotoxicity against human NNC2 cells assessed as decrease in GAPDH RNA level after 3 days by RT-PCR; type: cell-based; conditions: for CC50 at 72 h: NNC2 cells; for CC50: nnc2, 72 h
# Procedure, shortened: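 NNC #2 cells carrying full-genomic HCV RNA replicons were grown in high-glucose DMEM with 10% FBS and 1 mg/mL G418. Cells were seeded at 5 × 10⁴ cells/mL and cultured 24 h at 37 °C. Medium was then replaced with DMEM/10% FBS containing graded compound concentrations for 3 days. HCV RNA and GAPDH RNA were quantified by real-time RT-PCR. EC50 and CC50 are the concentrations lowering each RNA to 50% of control.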
# [2] = test system: Hepatitis C virus; assay: Antiviral activity against HCV in human NNC2 cells assessed as inhibition of viral RNA replication after 3 days by RT-PCR analysis
# [3] = Cytotoxicity against human NNC2 cells assessed as decrease in GAPDH RNA level at 10 uM after 3 days by RT-PCR; type: cell-based; conditions: for inhibition (INH): nnc2, 72 h, 10 µM; for cytotoxicity at 72 h, 10 µM: NNC2 cells, read-out: INH
# [4] = test system: Hepatitis C virus; assay: Antiviral activity against HCV in human NNC2 cells assessed as inhibition of viral RNA replication at 10 uM after 3 days by RT-PCR analysis; conditions: Hepacivirus hominis
# [5] = Selectivity index, CC50 for human NNC2 cells to IC50 for Hepatitis C virus; type: functional
# [6] = test system: Hepatitis C virus; assay: Antiviral activity against HCV in human NNC2 cells assessed as inhibition of viral RNA replication at 10 uM after […] by RT-PCR analysis; type: functional, Hepacivirus hominis
# [7] = Hepatitis C virus, NNC2, 3 days, read-out: EC50
smiles,measurement,setting,value
CCCCn1c(=O)c2ccccc2c2cc(O)ccc21,CC50 at 72 h,[1],43.7 µM
same,EC50,[2]; [7],37.9 µM
O=c1c2ccccc2c2cc(C(O)(C(F)(F)F)C(F)(F)F)ccc2n1Cc1ccccc1,CC50 at 72 h,[1],18.2 µM
same,EC50,[2]; [7],7.7 µM
CCCCn1c(=O)c2ccccc2c2cc(CCc3ccccc3)ccc21,CC50 at 72 h,[1],24.1 µM
same,EC50,[2]; [7],21 µM
CCCCn1c(=O)c2ccccc2c2cccc(C)c21,inhibition (INH),[3],Not Active
same,inhibition,[4],inactive
CCCCn1c(=O)c2cc3c(cc2c2ccccc21)C(C)(C)CCC3(C)C,CC50,[1],Not Active
same,EC50,[2]; nnc2,Not Active
CCCCn1c(=O)c2ccccc2c2cc(C(C)=O)ccc21,CC50 at 72 h,[1],27.3 µM
same,EC50,[2]; [7],18.7 µM
CCCCn1c(=O)c2ccccc2c2c3ccccc3ccc21,CC50 at 72 h,[1],44.5 µM
same,EC50,[2]; [7],29.1 µM
CCn1c(=O)c2ccccc2c2cc(C(O)(C(F)(F)F)C(F)(F)F)ccc21,CC50 at 72 h,[1],> 40 µM
same,EC50,[2]; [7],14.1 µM
CCCCn1c(=O)c2ccccc2c2cc(F)ccc21,CC50 at 72 h,[1],> 50 µM
same,EC50,[2]; [7],> 50 µM
O=c1c2ccccc2c2cc(C(O)(C(F)(F)F)C(F)(F)F)ccc2n1CC1CCCCC1,CC50 at 72 h,[1],14.4 µM
same,EC50,[2]; [7],6.7 µM
CCCCn1c(=O)c2ccc(C)cc2c2ccccc21,inhibition (INH),[3],Not Active
same,inhibition,[4],inactive
CCCCn1c(=O)c2ccccc2c2cc(CO)ccc21,CC50 at 72 h,[1],> 50 µM
same,EC50,[2]; [7],21.5 µM
CCCCCCCCCn1c(=O)c2ccccc2c2cc(C(O)(C(F)(F)F)C(F)(F)F)ccc21,CC50 at 72 h,[1],10.2 µM
same,EC50,[2]; [7],8.3 µM
CCCCCCn1c(=O)c2ccccc2c2cc(C(O)(C(F)(F)F)C(F)(F)F)ccc21,CC50 at 72 h,[1],12.2 µM
same,EC50,[2]; [7],4.8 µM
CCCCn1c(=O)c2ccccc2c2cc(C(F)(F)F)ccc21,CC50 at 72 h,[1],> 50 µM
same,EC50,[2]; [7],> 50 µM
CCCCn1c(=O)c2cc3ccccc3cc2c2ccccc21,CC50 at 72 h,[1],> 40 µM
same,EC50,[2]; [7],11 µM
same,Selectivity Index,[5],>3.64
CCCCn1c(=O)c2c3ccccc3ccc2c2ccccc21,CC50 at 72 h,[1],> 40 µM
same,EC50,[2]; [7],29.9 µM
CCCCn1c(=O)c2cccc(C)c2c2ccccc21,"cytotoxicity at 72 h, 10 µM",[3],94.9%
same,inhibition,[4],inactive
CCCCn1c(=O)c2ccccc2c2ccc(C)cc21,"cytotoxicity at 72 h, 10 µM",[3],70.7%
same,inhibition,[4],inactive
CCCCn1c(=O)c2ccccc2c2c(C)cccc21,"cytotoxicity at 72 h, 10 µM",[3],85.2%
same,inhibition,[4],inactive
CCCCn1c(=O)c2ccccc2c2cc(C(C)C)ccc21,CC50 at 72 h,[1],29.7 µM
same,EC50,[2]; [7],16.2 µM
CCCCn1c(=O)c2ccccc2c2cc(C(O)(C(F)(F)F)C(F)(F)F)ccc21,CC50 at 72 h,[1],12.5 µM
same,EC50,[2]; [7],3.7 µM
O=c1c2ccccc2c2cc(C(O)(C(F)(F)F)C(F)(F)F)ccc2n1CC(F)(F)F,CC50 at 72 h,[1],30.3 µM
same,EC50,[2]; [7],24.8 µM
CC1(C)CCC(C)(C)c2cc3c(cc21)c1ccccc1c(=O)n3Cc1ccccc1,CC50 at 72 h,[1],31.8 µM
same,EC50,[2]; [7],21.2 µM
CCCCn1c(=O)c2ccccc2c2cc3ccccc3cc21,CC50 at 72 h,[1],6.3 µM
same,EC50,[2]; [7],3.2 µM
same,Selectivity Index,[5],1.97
CC1(C)CCC(C)(C)c2cc3c(cc21)[nH]c(=O)c1ccccc13,CC50,[1],Not Active
same,EC50,[2]; nnc2,Not Active
CCCCn1c(=O)c2ccccc2c2cc(C(C)(C)C)ccc21,CC50 at 72 h,[1],24.9 µM
same,EC50,[2]; [7],10.6 µM
CCCCn1c(=O)c2ccccc2c2ccccc21,inhibition (INH),[3],Not Active
same,CC50 at 72 h,[1],58.3 µM
same,EC50,[2]; [7],> 58.3 µM
same,inhibition,[4],inactive
CCCCn1c(=O)c2c(C)cccc2c2ccccc21,inhibition (INH),[3],Not Active
same,inhibition,[4],inactive
CCCCn1c(=O)c2cc(C)ccc2c2ccccc21,"cytotoxicity at 72 h, 10 µM",[3],88.8%
same,inhibition at 10 µM,[6],87%
CCCCn1c(=O)c2ccccc2c2ccc3ccccc3c21,CC50 at 72 h,[1],24.3 µM
same,EC50,[2]; [7],19.5 µM
CC1(C)CCC(C)(C)c2cc3c(cc21)c1ccccc1c(=O)n3CC1CCCCC1,CC50,[1],Not Active
same,EC50,[2]; nnc2,Not Active
CCCCn1c(=O)c2ccccc2c2cc(CC)ccc21,CC50 at 72 h,[1],40.5 µM
same,EC50,[2]; [7],34.7 µM
CCCCn1c(=O)c2ccccc2c2cc(C)ccc21,"cytotoxicity at 72 h, 10 µM",[3],98.5%
same,CC50 at 72 h,[1],38.4 µM
same,EC50,[2]; [7],35.8 µM
same,inhibition at 10 µM,[6],42%
CCCCn1c(=O)c2ccc3ccccc3c2c2ccccc21,CC50 at 72 h,[1],31.4 µM
same,EC50,[2]; [7],> 31.4 µM
CCCCn1c(=O)c2ccccc2c2cc(C(C)O)ccc21 (stereo not given),CC50 at 72 h,[1],51.4 µM
same,EC50,[2]; [7],21.8 µM
CCCCn1c(=O)c2ccccc2c2cc3c(cc21)C(C)(C)CCC3(C)C,CC50 at 72 h,[1],27.3 µM
same,EC50,[2]; [7],18.7 µM
